Source: PubChem BioAssay
FN deposit inh – fibronectin deposition inhibition. AH1F fibroblasts, Alexa488-fibronectin deposition fluorescence, overnight. inhibition, % at 12.6 µM. hit rate 0.086% among 350,000;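 active = mean inhibition across replicates of 30% or more, regardless of how many single replicates reach that level; inconclusive = mean under 30% yet at least half of replicates reach 30%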;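 note: positive control wells lacked labelled fibronectin entirely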
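test system = AH1F fibroblasts assembling fluorescent fibronectin matrix | quantity = 10000 AH1F cells per well | buffer or medium = DMEM plus 2% serum, read in PBS | doses = single dose, pinned | incubation = 1 h cell attachment, overnight exposure to compound and label | detection = fluorescence at 485 nm excitation, 525 nm emission | read-out basis = inhibition from reduced deposited-fibronectin fluorescence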
FGF22 binding – shifts melting point of recombinant human FGF22; recombinant FGF22 thermal shift, SYPRO orange fluorescence; percent of sucrose octasulfate shift, DMSO zero; AID 651658; hit rate 1.5% among 340,000; activity (Tm shift, normalised), % at 9.99 µM;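 active = mean Tm shift, scaled 0 neutral to 100 positive control, at about 1.3% or above, every replicate too, limit read from the data; inconclusive = no clear call, values can overlap the other calls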
Target sequence (Q9HCT0 whole entry, looked up): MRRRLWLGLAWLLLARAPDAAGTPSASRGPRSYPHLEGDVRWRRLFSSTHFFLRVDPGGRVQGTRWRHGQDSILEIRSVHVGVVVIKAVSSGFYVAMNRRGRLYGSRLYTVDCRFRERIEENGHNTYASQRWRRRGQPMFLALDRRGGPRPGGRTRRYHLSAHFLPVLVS
DENV2 CPE rescue – inhibitors of DENV2 cytopathic effect | CPE inhibition, % at 9.99 µM | hit rate 1.7% among 350,000 | DENV2-infected cells, cytopathic effect rescue, plate reader; in the data active = CPE inhibition above about 20%, passing the limit was not always enough; inconclusive = no clear call, values can overlap the other calls; tested in BHK-21 cells;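 note: 0% = median of neutral control wells and 100% = median of positive control wells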
XiGFP reactiv – activators of X-chromosome reactivation in mouse fibroblasts | hit rate 0.055% among 360,000 | XiGFP mouse fibroblasts, % GFP-positive cells imaging, 3 d; cells co-treated with 5-aza-dC sensitizer; scaled so ellipticine positive control = 100% | activation, % at 7.58 µM | AID 743238;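 active = mean normalized replicate activation at least 10% and every replicate at or above 10%; inconclusive = only one of the two criteria met; inactive = mean below 10% and not all replicates reach 10%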;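 note: 0% = median of on-plate neutral control wells and 100% = ellipticine 6 µM median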
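Material: XiGFP fibroblasts, SV40-immortalized; Buffer or medium: DMEM containing 5-aza-dC; Compound dosing: single point; Times: 3 days compound exposure.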
SIRT5 inh – sirtuin-5 (human) deacylase inhibition; Q9NXA8; inhibition, % at 15 µM; Purified SirT5, succinyl-peptide AMC, trypsin-coupled fluorescence; hit rate 1.1% among 330,000; in the data active = inhibition above about 15%; inconclusive = no clear call, values can overlap the other calls
Target sequence (Q9NXA8 whole entry, looked up): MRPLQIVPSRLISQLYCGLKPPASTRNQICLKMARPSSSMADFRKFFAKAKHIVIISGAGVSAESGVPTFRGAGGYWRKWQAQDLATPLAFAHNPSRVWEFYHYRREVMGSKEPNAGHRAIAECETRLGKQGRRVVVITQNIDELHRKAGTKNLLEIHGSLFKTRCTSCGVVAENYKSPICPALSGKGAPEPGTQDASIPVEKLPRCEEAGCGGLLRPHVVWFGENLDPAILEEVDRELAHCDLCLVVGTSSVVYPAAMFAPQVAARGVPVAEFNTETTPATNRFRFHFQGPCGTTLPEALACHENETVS
ARNT TACC3 PPI – disrupts binding between human ARNT and TACC3. hit rate 0.66% among 390,000. AlphaScreen His-ARNT PAS-B/GST-TACC3 binding, luminescence; TACC3 fragment carries E629A point mutation. inhibition, % at 9.99 µM. Q9Y6A5;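 active = mean inhibition of replicates at least 50% and at least half of replicates each reaching 50%; inconclusive = half or more replicates reach 50% but mean below 50%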;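 note: 0% = complete ARNT plus TACC3 wells and 100% = ARNT alone without TACC3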
An asterisk follows results filed as active; ? = inconclusive; / = no result given; ! = not active in a repeat. Rows were chosen to be rich in hits. Some 3.8% of all compounds tested hit in one or more screens of this group.

SMILES	FN deposit inh	FGF22 binding	DENV2 CPE rescue	XiGFP reactiv	SIRT5 inh	ARNT TACC3 PPI
COc1cccc(-c2cnc3c(c2)C(=O)N([C@@H](C)CO)C[C@@H](C)[C@@H](CN(C)Cc2ccncc2)O3)c1	-21.9	0.1	3.5	-0.4	-1.6	-12.5
C[C@H](CO)N1C[C@H](C)[C@@H](CN(C)CC2CC2)Oc2ccc(NC(=O)Cn3cnnn3)cc2CC1=O	/	0.0	0.7	0.1	1.0	-14.7
C[C@@H]1CN([C@H](C)CO)C(=O)c2cc(NC(=O)Nc3ccc(F)cc3)ccc2O[C@@H](C)CCCCO[C@H]1CN(C)C(=O)c1ccccc1	/	/	11.2	-1.1	5.2	/
CN1CCN(C(=O)C[C@@H]2CC[C@@H]3[C@H](COC[C@@H](O)CN3Cc3cccc(Cl)c3)O2)CC1	0.2	-0.2	30.8*!	0.1	9.9	-41.7
CCOc1ccc(NC(=O)C2CC(=O)N(CCc3ccccc3)C2)cc1OC (configuration not stated)	3.6	0.2	88.8*	0.0	-1.2	-1.5
CCc1cc(CNC(=O)CC2C(=O)NCCN2Cc2cccc(OC)c2)on1 (configuration not stated)	-12.8	44.2*	5.6	0.3	1.0	5.4
N#C/C(=C(/O)CSc1ncn[nH]1)c1nc2ccccc2[nH]1	7.8	43.7*	-0.5	0.6	-2.7	16.1
C[C@@H]1CCCCO[C@@H](CN(C)Cc2ccccc2)[C@H](C)CN([C@@H](C)CO)C(=O)c2cc(NC(=O)NC3CCCCC3)ccc2O1	/	-0.8	23.9*	-1.2	3.2	-14.5
Cn1c(=O)n(C)c2cc(N3CCOCC3)c(NC(=O)c3ccc(F)cc3)cc21	-10.6	0.0	41.6*	0.0	-0.9	-3.0
Cc1ccc(C(NC(=O)C(C)C)c2cc([N+](=O)[O-])c3cccnc3c2O)cc1 (configuration not stated)	14.2	/	/	0.3	/	50.3*
COc1ccc(S(=O)(=O)N(C)C[C@H]2Oc3c(NS(=O)(=O)c4cccs4)cccc3C(=O)N([C@@H](C)CO)C[C@@H]2C)cc1	/	/	36.0*	-0.2	-1.1	/
O=C(N/N=C/c1ccccn1)c1cccc(NC(=O)c2ccccc2Cl)c1	-1.8	0.1	9.9	0.0	9.2	63.1*
O=C(N/N=C/c1ccc(Cl)cc1)c1cc(-c2cccnc2)nc2ccccc12	-3.8	0.1	-7.0	0.0	-4.4	-11.2
CC(C)CC#Cc1ccc2c(c1)O[C@@H](CN(C)C(=O)C1CCCCC1)[C@H](C)CN([C@H](C)CO)S2(=O)=O	-21.6	0.0	-4.5	0.4	19.2*	10.8
Cc1cc(C)cc(N(C(=O)c2sc(C)nc2C)C(C(=O)NC(C)(C)C)c2ccncc2)c1 (configuration not stated)	0.3	43.4*	2.5	0.0	0.4	-3.7
CCCCNC(=O)C(=O)N/N=C/c1ccc(C(=O)OC)cc1	4.6	0.1	1.0	0.0	-3.8	37.0
CO[C@@H]1CN(C)C(=O)c2ccc(NS(C)(=O)=O)cc2OC[C@@H](C)N(Cc2cccnc2)C[C@H]1C	-2.2	/	/	0.0	/	/
COc1ccccc1S(=O)(=O)N1CC[C@@H]2[C@@H](CO)Nc3ccc(-c4ccccc4F)cc3[C@@H]21	2.1	-0.1	-8.2	0.3	2.9	-11.6
COc1ccccc1Nc1ncnc2c1c(C)c(C)n2CCCN(C)C	-1.2	-0.1	42.0*	0.0	-3.2	18.5
CC1CCCN(S(=O)(=O)c2ccc(C(=O)Nc3nnc(C4=COCCO4)o3)cc2)C1 (configuration not stated)	/	-0.1	-2.7	0.2	-2.5	40.5
CCS(=O)(=O)Nc1ccc2c(c1)C(=O)N(C)[C@H]1CC[C@H](CC(=O)N[C@@H]3CCN(Cc4ccccc4)C3)O[C@@H]1CO2	4.4	0.2	4.6	0.1	-2.0	-3.1
COc1ccc(NC(=O)N(C)C[C@@H]2OCCCC[C@@H](C)Oc3ccc(NS(=O)(=O)c4ccc(OC)cc4)cc3C(=O)N([C@@H](C)CO)C[C@H]2C)cc1	-7.4	-0.4	?	0.2	/	24.0*
CC(C)NC(=O)N(C)C[C@H]1OCc2cn(nn2)CCCC(=O)N([C@@H](C)CO)C[C@@H]1C	-7.3	0.3	32.4*	-0.2	-0.3	-16.7
C[C@H]1C(=O)N(C)CCN1Cc1cn(C)nc1-c1ccc(Oc2ccccc2)cc1	4.1	43.6*	0.9	0.0	-1.1	-2.5
Cc1cccc(N(C(=O)Cn2nnc3ccccc32)C(C(=O)NC(C)(C)C)c2ccsc2)c1 (configuration not stated)	/	0.7	23.6*	/	8.3	-0.8
SMILES	FN deposit inh	FGF22 binding	DENV2 CPE rescue	XiGFP reactiv	SIRT5 inh	ARNT TACC3 PPI
COCC#Cc1ccc([C@H]2[C@H]3CN(S(=O)(=O)c4ccc(OC)cc4)CCCCN3[C@H]2CO)cc1	/	-0.2	44.7*	0.0	4.8	5.6
CC=Cc1ccc2n(c1=O)C[C@@H]1[C@@H](CO)[C@H](C(=O)N(C)C)N(CCC(F)(F)F)[C@H]21 (mixture of isomers)	/	0.0	8.2	0.4	-5.0	1.1
CC(C)Cc1ccc(C(C)C(N)=NCCc2ccccc2)cc1 (configuration not stated)	7.6	-0.2	33.4*	0.0	-5.2	3.4
CN(C)C(=O)[C@@H]1[C@@H](CO)[C@@H]2Cn3c(ccc(-c4ccccc4F)c3=O)[C@@H]2N1C(=O)c1cnccn1	/	-0.1	7.2	0.3	1.7	-14.0
C[C@@H]1CN([C@@H](C)CO)C(=O)c2cccc(NC(=O)Nc3ccc4c(c3)OCO4)c2O[C@@H]1CN(C)S(=O)(=O)c1cccs1	/	-0.1	-3.5	0.0	-0.6	10.7
COc1ccc2c3c([nH]c2c1)[C@H](CO)N(C(=O)Nc1ccc(F)cc1)CC31CN(Cc2nccs2)C1	/	-0.4	-4.2	0.4	0.7	/
O=C(CCN1CCCCC1)NNC(=S)NC(=O)c1ccc(Br)cc1	-16.3	43.5*	-1.7	0.1	-4.9	35.3
O=C(O)c1cccc(Nc2nc(C(F)(F)F)nc3ccccc23)c1	1.5	2.0*	-2.4	0.0	1.9	0.3
C[C@@H]1CCCCO[C@@H](CN(C)C(=O)c2ccccc2)[C@H](C)CN([C@@H](C)CO)C(=O)c2cc(NC(=O)C3CCCCC3)ccc2O1	/	0.0	71.3*	-0.1	-10.2	-7.6
CN1CCN(C(=O)C[C@@H]2CC[C@@H]3[C@H](COC[C@@H](O)CN3Cc3ccc4c(c3)OCO4)O2)CC1	5.0	-0.1	99.8*	0.1	3.1	5.3
O=C(O)c1ccc(Nc2nc(-c3ccccc3)nc3ccccc23)cc1	1.8	-0.1	2.2	-0.1	39.2*	-8.8
CO[C@@H]1CN(C)C(=O)c2ccc(NC(=O)C3CCOCC3)cc2OC[C@@H](C)N(CC2CC2)C[C@H]1C	-3.4	0.1	0.7	0.2	-2.8	/
